Laboratory results from article PMC11364305 (Annals of African Medicine, 2024).
In brackets after ≈: the same amount, converted by molar mass. Entries after “also recorded” stand apart in the source; their conditions may differ. Read-outs that look alike come from different tables or passages of the source.

Tests used:
C. neoformans MTCC4424 [1] = test: Disc diffusion assay, MTCC4424; type: cell-based, Cryptococcus neoformans; conditions: 37°C, 48 h, mean±SD; for Diameter of zone of inhibition: 10 μL of essential oil or active compound per disc
In short: (§1)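 Per CLSI M44-A2, modified. Strains were kept on SDA slants at 4°C and subcultured in SDB before use. 100 µl of cell suspension (1.5 × 10^8 cfu/ml) was spread on SDA. Plates got antifungal drug discs (10–20 µg/disc) or 8 mm paper discs soaked with 10 µl of oil or test compound, then incubated at 37°C for 48 h. Inhibition-zone diameter (mm) was recorded in triplicate as mean ± SD.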

[2] = test system: C. neoformans (clinical isolate CN); test: Disc diffusion assay, clinical isolate CN; type: cell-based, Cryptococcus neoformans; conditions: 37°C, 48 h, mean±SD; for Diameter of zone of inhibition: 10 μL of essential oil or active compound per disc
In short: as §1

[3] = test system: Cryptococcus neoformans test strains (CN and CN MTCC4424); test: Disc diffusion, text statements for both test strains; type: cell-based; conditions: oils/compounds, against the test strains
In short: as §1

Cytotoxicity = type: cell-based; conditions: red blood cell suspension (4% RBC from defibrinated blood), pH 7
[4] = test system: C. neoformans (clinical isolate CN); test: Broth microdilution MIC/MFC, clinical isolate CN; type: cell-based; conditions: Cryptococcus neoformans
[5] = test system: Cryptococcus neoformans test strains (CN and CN MTCC4424); test: Broth microdilution, text statements for both test strains; type: cell-based
C. neoformans MTCC4424 [6] = test: Broth microdilution MIC/MFC, MTCC4424; type: cell-based; conditions: Cryptococcus neoformans; for MFC: MTCC4424
[7] = test system: CN and CN MTCC4424 strains; test: Checkerboard test, text statements for both test strains; type: cell-based, Cryptococcus neoformans; conditions: for Interaction with fluconazole: checkerboard, CN and CN MTCC4424
C. neoformans MTCC4424 [8] = test: Checkerboard microtiter test with fluconazole, MTCC4424; type: cell-based, Cryptococcus neoformans; conditions: for MIC: Cryptococcus neoformans, MTCC4424, 48 h, read-out: MIC of agent alone
C. neoformans CN = test: Checkerboard microtiter test with fluconazole, CN; type: cell-based, Cryptococcus neoformans; conditions: for MIC: Cryptococcus neoformans, 48 h, read-out: MIC of agent alone; for Lowering of own MIC: in combination with fluconazole, against CN
red blood cell (RBC) = test: Cytotoxicity; type: cell-based; conditions: 0.1% (v/v) Triton X-100
[9] = Cryptococcus neoformans, MTCC4424, read-out: MIC, oils/compounds, against the test strains
[10] = oils/compounds, against the test strains
[11] = EL-FLC combination (eugenol + fluconazole)
[12] = CD-FLC combination (cinnamaldehyde + fluconazole)

| Compound | Diameter of zone of inhibition (C. neoformans MTCC4424 [1]) [mm] | Diameter of zone of inhibition [2] [mm] | zone of inhibition [3] [mm] | hemolysis at 2 h, 25 μg/mL (Cytotoxicity) [%] | hemolysis at 2 h, 50 μg/mL (Cytotoxicity) [%] | hemolysis at 2 h, 100 μg/mL (Cytotoxicity) [%] | hemolysis at 2 h, 200 μg/mL (Cytotoxicity) [%] | hemolysis at 2 h, 400 μg/mL (Cytotoxicity) [%] | hemolysis at 2 h, 800 μg/mL (Cytotoxicity) [%] | hemolysis at 2 h, 1600 μg/mL (Cytotoxicity) [%] | hemolysis at 2 h, 3200 μg/mL (Cytotoxicity) [%] | MIC ([4]; 24 h) [µg/mL] | MIC [5, 9] [µg/mL] | MIC [5, 10] [µg/mL] | MIC (C. neoformans MTCC4424 [6]; MTCC4424, 24 h) [µg/mL] | Reduction of MICs in combination with fluconazole [7] | Interaction with fluconazole [7] | MIC (C. neoformans MTCC4424 [8]) [µg/mL] | MIC (C. neoformans CN) [µg/mL] | MFC [4] [µg/mL] | also measured |
| --- | --- | --- | --- | --- | --- | --- | --- | --- | --- | --- | --- | --- | --- | --- | --- | --- | --- | --- | --- | --- | --- |
| CC(C)=CCC/C(C)=C/CO [GR, Geraniol] | 19.33±1.24 | 19.33±1.24 | > 15 | 1.33 ± 0.17 | 2.16 ± 0.25 | 2.31 ± 0.26 | 2.87 ± 0.23 | 3.36 ± 0.18 | 3.85 ± 0.11 | 4.74 ± 0.34 | 14.3 ± 0.23 | 400 (≈ 2590 µM) | 400 to 1600 (≈ 2590 to 10400 µM) | 400 to 1600 | 800 (≈ 5190 µM) | up to 8 fold | synergy |  |  |  |  |
| C=CCc1ccc(O)c(OC)c1 [EL, Eugenol] | 40.33±1.69 | 22.66±1.24 | > 15 | 1.65 ± 0.14 | 1.98 ± 0.09 | 3.02 ± 0.08 | 3.72 ± 0.16 | 4.26 ± 0.16 | 4.78 ± 0.25 | 5.6 ± 0.63 | 19 ± 0.3 | 200 (≈ 1220 µM) | 200 (≈ 1220 µM) | 100 to 200 | 200 (≈ 1220 µM) | up to 32 fold | synergistic interaction | 200 | 200 |  | MIC of agent in combination (C. neoformans MTCC4424 [8]; [11]): 12.50 µg/mL; MIC of agent in combination (C. neoformans CN; [11]): 12.50 µg/mL; FICI (C. neoformans CN; combination with fluconazole): 0.187; Lowering of own MIC (C. neoformans CN): 8 folds |
| Triton X-100 [reference compound] |  |  |  |  |  |  |  |  |  |  |  |  |  |  |  |  |  |  |  |  | hemolysis (positive control) (red blood cell (RBC)): 100% |
| OC(Cn1cncn1)(Cn1cncn1)c1ccc(F)cc1F [FLC, Fluconazole, reference compound] |  |  |  |  |  |  |  |  |  |  |  |  |  |  |  | up to 32 fold |  | 8 | 128 | 256 (≈ 836 µM) | Diameter of the zone of inhibition (C. neoformans MTCC4424 [1]; antifungal drugs 10 μg/disc): 14.33±1.24 mm; MIC of agent in combination (C. neoformans MTCC4424 [8]; [12]): 1 µg/mL; MIC of agent in combination (C. neoformans MTCC4424 [8]; [11]): 1 µg/mL; MIC of agent in combination (C. neoformans CN; [12]): 8 µg/mL; MIC of agent in combination (C. neoformans CN; [11]): 8 µg/mL; MIC ([4]; 48 h): 128 µg/mL (≈ 418 µM); MFC (C. neoformans MTCC4424 [6]): 32 µg/mL (≈ 104 µM); MIC (C. neoformans MTCC4424 [6]; MTCC4424, 48 h): 8 µg/mL (≈ 26.1 µM) |
| O=C/C=C/c1ccccc1 [CD, Cinnamaldehyde] | 45.66±2.49 | 48.33±3.39 | > 15 | 1.84 ± 0.19 | 2.87 ± 0.07 | 3.39 ± 0.12 | 3.96 ± 0.05 | 4.4 ± 0.17 | 5.06 ± 0.2 | 6.22 ± 0.19 | 18.1 ± 0.4 | 100 (≈ 757 µM) | 100 (≈ 757 µM) | 100 to 200 | 100 (≈ 757 µM) | up to 32 fold | synergistic interaction | 100 | 100 |  | MIC of agent in combination (C. neoformans MTCC4424 [8]; [12]): 12.50 µg/mL; MIC of agent in combination (C. neoformans CN; [12]): 12.50 µg/mL; Lowering of own MIC (C. neoformans CN): 8 folds |
| CC(C)=CCCC(C)=CC=O (mixture of isomers) [CT, Citral] | 22.66±1.24 | 25.33±2.05 | > 15 | 1.78 ± 0.16 | 2.86 ± 0.15 | 3.8 ± 0.18 | 4.29 ± 0.12 | 4.51 ± 0.13 | 5.98 ± 0.21 | 6.96 ± 0.1 | 17.6 ± 1.04 | 800 | 400 to 1600 | 400 to 1600 | 1600 | up to 8 fold | less synergistic; also recorded: synergy |  |  |  |  |
| CCC(C)n1ncn(-c2ccc(N3CCN(c4ccc(OCC5COC(Cn6cncn6)(c6ccc(Cl)cc6Cl)O5)cc4)CC3)cc2)c1=O (stereo not drawn) [ITC, Itraconazole] |  |  |  |  |  |  |  |  |  |  |  |  |  |  |  |  |  |  |  | 128 (≈ 181 µM) | MIC ([4]; 48 h): 64 µg/mL (≈ 90.7 µM); MIC range (resistance to azoles) ([5]; antifungal drugs, both test strains): 64 to 256 µg/mL; MFC (C. neoformans MTCC4424 [6]): 256 µg/mL (≈ 363 µM); MIC (C. neoformans MTCC4424 [6]; MTCC4424, 48 h): 128 µg/mL (≈ 181 µM) |
| CC(=O)N1CCN(c2ccc(OCC3COC(Cn4ccnc4)(c4ccc(Cl)cc4Cl)O3)cc2)CC1 (stereo not drawn) [KTC, Ketoconazole] |  |  |  |  |  |  |  |  |  |  |  |  |  |  |  |  |  |  |  | 0.5 (≈ 0.941 µM) | Diameter of the zone of inhibition ([2]; antifungal drugs 10 μg/disc): 19.33±1.24 mm; MIC ([4]; 48 h): 0.25 µg/mL (≈ 0.47 µM); MFC (C. neoformans MTCC4424 [6]): 128 µg/mL (≈ 241 µM); MIC (C. neoformans MTCC4424 [6]; MTCC4424, 48 h): 64 µg/mL (≈ 120 µM) |
